Published values collected from several papers.
Compare with care: the assays were run in different laboratories.
Target: Mitogen-activated protein kinase 13 (MAPK13, Homo sapiens, UniProt O15264)
Residues used in one study (O15264 1-365): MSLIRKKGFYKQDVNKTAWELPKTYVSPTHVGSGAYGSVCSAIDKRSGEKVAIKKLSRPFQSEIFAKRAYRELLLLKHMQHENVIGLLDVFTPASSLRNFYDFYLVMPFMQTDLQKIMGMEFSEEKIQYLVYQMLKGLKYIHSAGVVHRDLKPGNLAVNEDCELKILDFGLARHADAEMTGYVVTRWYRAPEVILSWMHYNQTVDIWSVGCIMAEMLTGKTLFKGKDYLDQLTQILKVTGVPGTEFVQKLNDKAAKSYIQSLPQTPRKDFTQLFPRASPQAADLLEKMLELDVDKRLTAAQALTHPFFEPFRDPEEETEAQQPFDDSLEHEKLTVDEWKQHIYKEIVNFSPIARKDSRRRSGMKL

With `CC1CCCN1c1nccc(-c2cnn3ncccc23)n1` (stereo not shown) the remaining binding was 100% (binding; 1 µM).
`O=C(NCCCN1CCOCC1)c1ccc(Nc2ncc(Cl)c(-c3ccc(Cl)s3)n2)cc1` gave a remaining binding of 100% (binding, competition with immobilised ligand; 1 µM).
`CS(=O)(=O)NCC[C@H](NC(=O)c1cncc2c1cnn2-c1ccc(F)cc1)c1ccnc(S(C)(=O)=O)c1` has a remaining binding of 100% (cell-free assay, competition with immobilised ligand; 1 µM).
The remaining binding of `O=C(c1ccc(Nc2nccc(-c3cc4ccccc4s3)n2)cc1)N1CCC(N2CCCC2)CC1` is reported as 100% (binding, competition with immobilised ligand; 1 µM).
The remaining binding of `CNC(=O)[C@@H]1CC[C@@H](n2c(-c3ccc4cnccc4c3)nc3ccc(C(=O)NCc4cccc(C(N)=O)c4)cc32)C1` is reported as 100% (binding, competition with immobilised ligand; 1 µM).
For `N[C@H]1CCN(c2nccc(-c3cnn4ncccc34)n2)C1`, the remaining binding was 84% (binding; 1 µM).
`O=C(c1ccc(Nc2ncc(Cl)c(-c3ccc(Cl)s3)n2)cc1)N1CCC(N2CCCC2)CC1` gave a remaining binding of 100% (binding, competition with immobilised ligand; 1 µM).
`CN(c1nccc(-c2cnn3ncccc23)n1)C1CC1` gave a remaining binding of 100% (binding; 1 µM).
The remaining binding of `NS(=O)(=O)c1cc(NC(=O)Cc2ccccc2)ccc1Oc1cccc(Cl)c1` is reported as 100% (cell-free assay, competition with immobilised ligand; 1 µM).
`C[C@H]1CCN(c2nccc(-c3cnn4ncccc34)n2)C1` has a remaining binding of 83% (binding; 1 µM).
`COc1ncc2cc3ccccc3nc2c1C#N` has a remaining binding of 79% (cell-free assay, competition with immobilised ligand; 5 µM).
For `CCS(=O)(=O)c1cc2cc(C[C@](O)(CC(C)(C)c3ccc(F)cc3C(N)=O)C(F)(F)F)[nH]c2cn1`, the remaining binding was 100% (cell-free assay, competition with immobilised ligand; 1 µM).
The remaining binding of `CN(C)c1ncc(F)c(-c2cnn3ncccc23)n1` is reported as 96% (binding; 1 µM).
`O=C(NCC1CCOCC1)c1n[nH]cc1NC(=O)c1c(F)cccc1F` gave a remaining binding of 100% (binding, competition with immobilised ligand; 1 µM).
For `O=C(Nc1cnc(Oc2ccc(F)cc2)nc1)N1CCc2ncccc2[C@@H]1c1ccc(F)cc1`, the remaining binding was 100% (cell-free assay, competition with immobilised ligand; 1 µM).
The remaining binding of `F[C@@H]1CCN(c2nccc(-c3cnn4ncccc34)n2)C1` is reported as 67% (binding; 1 µM).
`NS(=O)(=O)c1cc(NC(=O)C2(c3ccccc3Cl)CC2)ccc1Oc1cccc(Cl)c1` has a remaining binding of 88% (cell-free assay, competition with immobilised ligand; 1 µM).
With `C[C@@H](c1ccc(-n2cnc3c(N)ncnc32)cc1)N1CCc2nn(C)c(Cc3ccccc3)c2C1=O` the remaining binding was 83% (binding, competition with immobilised ligand; 0.1 µM).
With `COc1ccc2c(c1)O[C@H](c1ccc(OC)c(OC)c1)C[C@@H]2NC(=O)C1(c2ccc3c(c2)OC(F)(F)O3)CC1` the remaining binding was 100% (cell-free assay, competition with immobilised ligand; 1 µM).
The remaining binding of `c1cncc(-c2cccc(Nc3nccc(NC4CCCCC4)n3)c2)c1` is reported as 86% (binding, competition with immobilised ligand; 10 µM).
`COc1ccnn2ncc(-c3ccnc(N(C)C)n3)c12` gave a remaining binding of 100% (binding; 1 µM).
The remaining binding of `Cc1c[nH]c2nccc(Oc3c(F)cc(Nc4cc(Cl)nc(N)n4)cc3F)c12` is reported as 89% (cell-free assay, competition with immobilised ligand; 0.1 µM).
